Assay results reported in ChEMBL document CHEMBL4138161, “Discovery of simplified sampangine derivatives as novel fungal biofilm inhibitors” (Eur J Med Chem, 2018).
≈ marks a conversion by molar mass, not a printed value. Calls of active or inactive are those of the source. The calls are words filed in the database; no cut-off is given here.

Legend:
Candida albicans [1] = assay: Antibiofilm activity against Candida albicans SC5314 assessed down regulation of CPH1 gene at 0.4 ug/ml after 1 hr by qRT-PCR analysis; format: functional, organism-based
Method in brief: (§1)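 Biofilm grown in dishes with 0.4 µg/mL compound or DMSO control for 1 h; total RNA isolated and transcripts quantified by real-time RT-PCR. Normalized to 18S rRNA, expressed as fold change vs untreated SC5314. Mean ± SD of three independent experiments.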

Candida albicans [2] = assay: Antifungal activity against fluconazole-resistant Candida albicans isolate J38 clinical isolate after 24 hrs by spectrophotometric analysis; format: functional; settings: isolate J38, 24 h
Method in brief: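 Broth microdilution (MIC80) against fluconazole-resistant clinical C. albicans isolates from a Shanghai hospital. Strains were grown in YPD at 30 ℃. Compounds came from 6.4 mg/mL DMSO stocks and were tested over a concentration series on 5×10^3 CFU/mL inoculum in RPMI 1640 at 35 ℃ for 24 h. OD600 was read; MIC80 is the lowest concentration giving 80% growth inhibition. Done in triplicate.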

Candida albicans [3] = assay: Fungicidal activity against Candida albicans SC5314 assessed as reduction in colony forming units at 0.8 ug/ml after 48 hrs by time-kill assay; format: functional, organism-based
Method in brief: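 Time-kill: overnight cells PBS-washed, resuspended in RPMI 1640 at 1×10^6 cells/mL with compound, shaken at 200 rpm at 30 ℃. At set time points, dilutions plated on YPD agar and colonies counted after 48 h at 30 ℃. Three independent runs.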

Staphylococcus aureus = assay: Antibacterial activity against Staphylococcus aureus Mu50 after 24 hrs; format: functional; settings: Mu50, 24 h
Candida albicans [4] = assay: Antibiofilm activity against Candida albicans SC5314 cultured in RPMI 1640 media assessed inhibition of yeast-to-hypha morphological transition after 3 hrs; format: functional, organism-based
Method in brief: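 Hyphal induction in Lee's (pH 6.8), Spider, SLAD or RPMI 1640 medium with compound; morphology assessed by microscopy.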

Caenorhabditis elegans = assay: Toxicity in Caenorhabditis elegans AU37 at 6.25 to 100 ug/ml after 2 days; format: organism-based; settings: in vivo, 48 h
Method in brief: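 Nematodes placed in medium containing a range of compound concentrations, held at 25 ℃ for 2 d, checked daily and photographed on day 2.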

Candida albicans [5] = assay: Antibiofilm activity against Candida albicans SC5314 assessed as disruption of biofilm formation at 6.4 ug/ml; format: functional, organism-based
Candida albicans [6] = assay: Antibiofilm activity against Candida albicans SC5314 assessed inhibition of cellular surface hydrophobicity at 0.2 to 1.6 ug/ml incubated for 24 hrs; format: functional, organism-based
Method in brief: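 Biofilms treated with compound for 24 h were detached and resuspended in PBS to OD600 1.0. Suspension was vortexed with octane (4:1 by volume) for 3 min, then left 3 min at room temperature to separate. Aqueous-phase OD600 was compared with a no-octane control as (control − overlay)/control × 100%. Three replicates per group across three independent experiments.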

Candida albicans [7] = assay: Antibiofilm activity against Candida albicans SC5314 assessed down regulation of ECE1 gene at 0.4 ug/ml after 1 hr by qRT-PCR analysis; format: functional, organism-based; method in brief: as §1
Candida albicans [8] = assay: Antibiofilm activity against Candida albicans SC5314 assessed as disruption of biofilm formation at 12.8 ug/ml; format: functional, organism-based

Row | Compound | Activity (Candida albicans [1]) | MIC80 (Candida albicans [2]) [µg/mL] | Activity (Candida albicans [3]) | MIC80 (Staphylococcus aureus) [µg/mL] | Activity (Candida albicans [4]) | Activity (Caenorhabditis elegans) | Activity (Candida albicans [5]) | Activity (Candida albicans [6]) | Activity (Candida albicans [7]) | Activity (Candida albicans [8])
1 | CCc1ccnc2c1C(=O)c1sc([N+](=O)[O-])cc1C2=O | Active | 0.25 (≈ 0.867 µM) | Active | > 128 | Dose-dependent effect | Non-Toxic | Active | Active | Active | –
2 | CCCc1ccnc2c1C(=O)c1sc([N+](=O)[O-])cc1C2=O | Active | 1 (≈ 3.31 µM) | Active | > 128 | Dose-dependent effect | Non-Toxic | – | Active | Active | Active
